procasp7 counter: activates human procaspase-7, counter-screen for procaspase-3 activators; P55210; recombinant procaspase-7, Ac-DEVD-pNA absorbance 405 nm; D23A/D198A/D206A triple mutant, cannot self-cleave; scale: DMSO 0, 5 µM enzyme 100; AID 463210; activation, % at 8.5 µM; 0.093% of 330,000 active;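 active = percent activation above the screen-wide mean plus 3 SD, cut at about 25% in these data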
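System: Uncleavable procaspase-7 mutant enzyme; Amount: 2 µM procaspase-7 mutant as dispensed; Schedule: 1 h compound preincubation, 2 h substrate cleavage, 25 °C; Measured by: 405 nm absorbance of p-nitroaniline; Evaluation: percent activation from buffer-corrected 0–120 min absorbance change; Control set: low DMSO alone, high DMSO plus 5 µM PC-7.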
proCasp3 act: activates human procaspase-3; activation, % at 8.5 µM; 0.11% of 330,000 active; recombinant procaspase-3 D3A, Ac-DEVD-pNA absorbance 405 nm;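 active = activation above the mean of all tested compounds plus 3 SD, cut at about 21% in these data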;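 also: 0% = DMSO alone and 100% = DMSO wells spiked with extra 5 µM PC-3 D3A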
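Technique: 405 nm absorbance of p-nitroaniline, reads at 0 and 120 min; Test system: Procaspase-3 D3A mutant; Incubation: 1 h enzyme-compound preincubation, then 2 h substrate reaction, 25 °C; Repeats: singlicate, each compound tested once; Benchmarks: low control DMSO wells, high control DMSO plus 5 µM PC-3 D3A.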
ZTA DNA inh: blocks Epstein-Barr virus ZTA, an EBNA-1 counter-screen. 0.15% of 320,000 active. AID 2234. inhibition, % at 11 µM. ZTA-DNA binding, fluorescence polarization. P03206; in the data active = inhibition above about 33%
EBNA-1 inh: blocks EBNA-1 binding to DNA | EBNA-1 DNA binding, fluorescence polarization | inhibition, % at 14.8 µM | 0.34% of 300,000 active; in the data active = inhibition above about 28%
GSTO1 inh: GSTO1 inhibition, counter-screen for RBBP9 inhibitors; inhibition, % at 5.96 µM; AID 1974; recombinant GSTO1, activity-based probe fluorescence polarization; 1.1% of 300,000 active;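 active = inhibition above the campaign mean inhibition plus 3 SD, cut at about 35% in these data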;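 also: 0% = GSTO1-1 with DMSO and 100% = wells lacking GSTO1-1 enzyme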
Apaf1 inhib: blocks human Apaf-1 apoptosome activity | O14727 | reconstituted apoptosome caspase-3 activity, DEVD-Rh110 fluorescence | inhibition, % at 20 µM | 0.71% of 330,000 active; active = inhibition of at least 40% at 20 µM;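 also: plate controls were DMSO wells for no effect and DEVD-CHO caspase inhibitor wells for full effect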
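detection = Rh110 fluorescence intensity | test system = biochemical Apaf-1 apoptosome reconstitution | also added = cytochrome c and DEVD-Rh110 substrate | schedule = 30 min plus 50 min, RT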
Apaf-1 inh conf2: confirmation of Apaf-1 inhibitors. shares compounds with Apaf1 inhib. reconstituted apoptosome, caspase-3 DEVD-Rh110 fluorescence. inhibition, % at 20 µM. 25% of 1,800 active;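 active = mean inhibition of at least 40% at 20 µM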;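 also: plate controls were DMSO wells for no effect and DEVD-CHO caspase inhibitor control wells for full effect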
Rh110 quench: Rh110 signal interference in Apaf-1 inhibitor counter-screen; AID 504615; shares compounds with Apaf1 inhib; activation (fluorescence interference), % at 20 µM; 1,800 tested, under 10 active; Rh110 fluorescence interference, quenched caspase reaction;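 active = signal rise of 40% or more at 20 µM, treated as a fluorescence artifact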
Apaf1 inh interf: counter-screen for Apaf-1 inhibitors: fluorescence interference, dose response | shares compounds with Apaf1 inhib | AID 588538 | 460 tested, under 10 active | fluorescence interference counterscreen, Apaf-1 assay format | IC50, µM; call rule not given here
* = called active by the depositor; / = no result shown. Compounds with a hit are over-represented: about 1.8% of the library has one in this group of screens.

SMILES	procasp7 counter	proCasp3 act	ZTA DNA inh	EBNA-1 inh	GSTO1 inh	Apaf1 inhib	Apaf-1 inh conf2	Rh110 quench	others
COc1cccc(NC(=O)CN(C)C(=O)CC2Sc3ccccc3NC2=O)c1 (configuration not stated)	-4.7	-4.5	4.7	/	/	2.8	/	/
COc1ccc2c(c1)CCCC21NC(=O)N(CC(=O)N2CC(C)OC(C)C2)C1=O (configuration not stated)	10.1	11.8	/	/	/	-12.7	/	/
CCOCc1c(C(=O)Nc2ccccc2N2CCN(C)CC2)oc2ccccc12	/	/	/	/	/	30.2	/	/
CCCCN(CC)S(=O)(=O)c1ccc(C(=O)N(CCCN(C)C)c2nc3cc(C)cc(C)c3s2)cc1	-7.9	-5.9	6.2	5.8	7.9	47.1*	15.2	6.7
CCOc1cc(CNc2ccc(N3CCCCC3)cc2)cc(Br)c1OCC(=O)NC(C)(C)C	-5.5	-7.9	19.3	-1.9	32.7	44.2*	11.6	-2.1
Cc1ccc(/C=N/Nc2ccc(Cl)nn2)cc1	3.9	1.7	-15.1	3.1	-4.2	-26.7	/	/
CC(=O)Nc1ccc(NC(=O)CSc2ccc(-c3ccco3)nn2)cc1	-5.3	-9.5	-2.2	-1.0	12.8	-6.0	/	/
CC(C)(C)C#CCn1c(/C=[N+](\[O-])C2CCCCC2)nc2ccccc21	15.0	18.3	-4.2	5.4	-0.6	1.6	/	/
O=C1c2cccc(O)c2C(=O)c2c(O)cccc21	2.5	-1.1	12.3	8.6	20.1	1.3	/	/
CCCN(CC(=O)Nc1ccccc1OC)C(=O)CSc1ccc(Br)cc1C	7.7	1.1	1.4	/	/	57.3*	40.2*	3.7	Apaf1 inh interf=>100
CC(=O)Nc1ccc(S(=O)(=O)NC2=C(N3CCN(c4ccc(F)cc4)CC3)C(=O)c3ccccc3C2=O)cc1	-7.9	-3.5	-3.0	-4.8	56.9*	63.9*	63.6*	4.2	Apaf1 inh interf=>100
C#CCOCCOCCOCCNc1nc(OC)nc(N2CCN(C(=O)[C@H](CCCCN)n3cc(C(N)CO)nn3)CC2)n1 (some centres not stated)	/	/	/	/	/	5.9	/	/
COCCn1c(=NC(=O)c2sc3ccccc3c2Cl)sc2cc(S(N)(=O)=O)ccc21	-1.1	0.1	-5.5	1.8	-8.9	13.1	/	/
CCN1CCc2c(sc(NC(=O)c3ccc(C(=O)c4ccccc4)cc3)c2C(N)=O)C1	3.7	3.4	10.9	1.6	-34.9	43.6*	21.3	10.2
COc1cc(-c2csc(C)n2)ccc1O	0.8	-6.2	-5.4	-5.4	0.5	0.6	/	/
CCOc1cccc2sc(N(CCCN(C)C)C(=O)c3ccc(S(=O)(=O)N(C)Cc4ccccc4)cc3)nc12	5.9	0.8	-15.8	9.4	3.0	61.9*	26.5	11.0
CCN1CCN(c2ccc(S(=O)(=O)N3CCCCC3)cc2NC(=O)/C=C/c2ccc(OC)c(OC)c2)CC1	4.2	-9.7	-2.2	4.8	-3.8	20.7	/	/
N#Cc1ccsc1NC(=O)c1ccc(Cl)c([N+](=O)[O-])c1	-6.3	-6.2	-15.3	-4.6	11.7	47.9*	6.3	-3.5
CC1=NN(c2ccccc2)C(=O)/C1=C\c1sccc1C	1.2	-7.5	4.4	7.5	21.6	27.5	/	/
CN(CC(=O)Nc1ccc(Cl)c(C(F)(F)F)c1)C(=O)CC1Sc2ccccc2NC1=O (configuration not stated)	10.2	-2.9	3.7	1.8	-0.7	50.9*	46.6*	18.7	Apaf1 inh interf=>100
O=S(=O)(NC1CC1)c1ccc(S(=O)(=O)N2CCN3CCCC3C2)cc1 (configuration not stated)	-2.9	-0.9	0.8	3.8	-2.3	-8.1	/	/
CCN1CCN(c2ccc(S(=O)(=O)N3CCCCC3)cc2NC(=O)/C=C/c2cc(OC)ccc2OC)CC1	4.0	10.4	11.8	7.7	-0.1	45.5*	15.1	2.1
Cc1nnc(N/N=C/c2cccc(OCc3ccc(Cl)c(Cl)c3)c2)n1N	1.7	-14.7	14.7	-1.0	46.3*	77.1*	16.2	4.5
COc1ccc(S(N)(=O)=O)cc1C(=O)OCC(=O)Nc1sccc1C#N	-5.4	-3.4	/	/	/	8.2	/	/
COc1ccc(C(CNC(=O)CCC(=O)c2ccc(C)s2)N2CCOCC2)cc1 (configuration not stated)	1.6	0.2	16.4	/	/	-5.0	/	/
SMILES	procasp7 counter	proCasp3 act	ZTA DNA inh	EBNA-1 inh	GSTO1 inh	Apaf1 inhib	Apaf-1 inh conf2	Rh110 quench	others
COc1ccc2[nH]c(=O)c(CNc3ccccc3OC)cc2c1	-14.3	-8.2	9.3	2.4	9.3	50.9*	42.8*	4.6	Apaf1 inh interf=>100
COc1ccc(/C=N/NC(=O)c2nn(-c3ccccc3)c(=O)c3c(N)scc23)cc1	-5.9	-11.2	-8.9	-5.2	53.4*	60.5*	40.2*	1.5	Apaf1 inh interf=>100
O=C(CN1C(=O)NC2(CCCCC2)C1=O)N1CCN(S(=O)(=O)c2cccc([N+](=O)[O-])c2)CC1	6.7	7.4	1.4	/	/	-5.7	/	/
Cc1cc(SCC(=O)Nc2ccc3[nH]c(=O)[nH]c3c2)nc2ccccc12	-5.9	0.4	/	/	/	0.2	/	/
CC(C)n1cnc2c(N(C)c3ccccc3)nc(N(CCN(C)C)Cc3ccccc3)nc21	4.2	8.9	0.8	1.6	-1.0	44.0*	20.2	12.0
CCN(Cc1ccccc1)S(=O)(=O)c1ccc(C(=O)N(CCCN(C)C)c2nc3cc(C)cc(C)c3s2)cc1	3.9	8.3	-17.2	-0.8	0.8	42.0*	20.1	5.6
C#CCOCCOCCOCCNc1nc(N2CCN(C(=O)CCCCCCCCCCNC(=O)[C@@H](CCC(=O)O)n3cc(CCCCCN)nn3)CC2)nc(N2CCN(C(=O)CCCCCCCCCCNC(=O)[C@H](CO)n3cc(CCCSC)nn3)CC2)n1	3.9	2.5	-31.8	1.9	-0.5	29.6	/	/
CN1CCN(S(=O)(=O)c2cccc(C(=O)Nc3cc(C(F)(F)F)ccc3N3CCCCC3)c2)CC1	7.0	14.5	1.6	-15.6	6.3	40.5*	22.8	7.6
CCN(CC)CCN(C(=O)c1ccc(C(=O)c2ccccc2)cc1)c1nc2ccc(OC)cc2s1	10.7	2.5	-2.7	4.4	5.8	44.5*	14.9	-5.2
C#CCOCCOCCOCCNc1nc(N2CCN(C(=O)CCCCCCCCCCNC(=O)[C@H](CCCCN)n3cc(CCO)nn3)CC2)nc(N2CCN(C(=O)CCCCCCCCCCNC(=O)[C@H](CCCCN)n3cc(CCCC(=O)O)nn3)CC2)n1	-4.9	-3.6	18.6	3.5	4.3	59.1*	33.9	8.5
COc1ccc(Cl)c(NC(=O)C/C(C)=N/NC(=O)CCc2ccccc2)c1	0.5	5.2	7.9	-1.7	-4.3	3.0	/	/
O=C(c1ccc(-c2ccccc2Cl)o1)N1CCCC(C(F)(F)F)C1 (configuration not stated)	-8.5	-1.6	23.6	/	/	41.4*	27.2	3.1
Cc1ccccc1Cc1c(C)nc2c(C(=O)N3CCN(Cc4ccc5c(c4)OCO5)CC3)cnn2c1C	6.4	6.9	-20.8	-7.5	-1.1	17.0	/	/
O=C(CNc1cccc(F)c1)N1CCc2ccccc2C1	-8.5	7.2	-15.7	1.1	10.0	9.1	/	/
Cc1ccc(S(=O)(=O)NC2=C(N3CCN(c4ccccc4F)CC3)C(=O)c3ccccc3C2=O)cc1	2.0	5.1	3.7	-0.5	11.9	75.9*	19.8	1.8
